Source: ChEMBL document CHEMBL1124112, “Indoline analogues of idazoxan: potent alpha 2-antagonists and alpha 1-agonists” (J Med Chem, 1988)

Tests used:
Rattus norvegicus [1] = assay: In vivo dose required to inhibit vas deferens contraction by 25% after pretreatment with prazosin in pithed rats. (prejunctional); assay type: functional
Procedure, shortened: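 Pithed rats pretreated with prazosin (1 mg/kg). Compound given iv in cumulative doses. ED25 is the dose (μg/kg) inhibiting vas deferens contraction by 25%. Separate groups of rats (n = 4-6).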

[2] = molecular target: Adrenergic receptor alpha-1 (Rattus norvegicus) (UniProt P15823+P23944+P43140); assay: Agonism at alpha-1 adrenergic receptor, determined as the dose required to produce a two fold shift of the cirazoline on diastolic blood pressure.; assay type: functional, tissue-based; settings: Artery
[3] = test system: Adrenergic receptor alpha-1 (Rattus norvegicus); assay: […] towards alpha-1 adrenergic receptor determined as the dose required to produce a two fold shift of the cirazoline on diastolic blood pressure (in vitro); settings: Artery
[4] = molecular target: Adrenergic receptor alpha-2 (Rattus norvegicus) (UniProt P22086+P19328+P22909); assay: Antagonist potency towards alpha-2 adrenergic receptor determined as the dose required to produce a two fold shift of the dose-response curve to UK-14304 on the twitch response of the vas deferens (in vitro);AG- agonist; assay type: functional, tissue-based; settings: filed as agonist
[5] = molecular target: T1, Adrenergic receptor alpha-1 (Rattus norvegicus, UniProt P15823+P23944+P43140); assay: Inhibition of saturable binding of [3H]prazosin to alpha-1 adrenergic receptor in rat cerebral cortical membranes.; assay type: cell membranes, Membrane
T1 sequence (P15823 whole entry): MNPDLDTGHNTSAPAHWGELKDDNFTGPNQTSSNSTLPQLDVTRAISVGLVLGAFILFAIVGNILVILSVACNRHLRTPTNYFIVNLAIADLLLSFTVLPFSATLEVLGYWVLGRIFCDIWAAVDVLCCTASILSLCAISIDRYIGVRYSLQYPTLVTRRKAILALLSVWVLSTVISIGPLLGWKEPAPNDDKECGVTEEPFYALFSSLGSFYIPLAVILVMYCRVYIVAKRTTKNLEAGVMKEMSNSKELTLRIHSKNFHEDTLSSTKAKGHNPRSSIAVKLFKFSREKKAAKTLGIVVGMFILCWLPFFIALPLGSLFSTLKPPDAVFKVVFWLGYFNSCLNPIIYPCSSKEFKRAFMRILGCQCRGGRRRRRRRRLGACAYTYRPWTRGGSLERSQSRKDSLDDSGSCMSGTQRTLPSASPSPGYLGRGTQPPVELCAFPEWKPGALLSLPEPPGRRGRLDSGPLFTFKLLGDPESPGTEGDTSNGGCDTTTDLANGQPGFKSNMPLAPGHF
T1 sequence (P23944 whole entry): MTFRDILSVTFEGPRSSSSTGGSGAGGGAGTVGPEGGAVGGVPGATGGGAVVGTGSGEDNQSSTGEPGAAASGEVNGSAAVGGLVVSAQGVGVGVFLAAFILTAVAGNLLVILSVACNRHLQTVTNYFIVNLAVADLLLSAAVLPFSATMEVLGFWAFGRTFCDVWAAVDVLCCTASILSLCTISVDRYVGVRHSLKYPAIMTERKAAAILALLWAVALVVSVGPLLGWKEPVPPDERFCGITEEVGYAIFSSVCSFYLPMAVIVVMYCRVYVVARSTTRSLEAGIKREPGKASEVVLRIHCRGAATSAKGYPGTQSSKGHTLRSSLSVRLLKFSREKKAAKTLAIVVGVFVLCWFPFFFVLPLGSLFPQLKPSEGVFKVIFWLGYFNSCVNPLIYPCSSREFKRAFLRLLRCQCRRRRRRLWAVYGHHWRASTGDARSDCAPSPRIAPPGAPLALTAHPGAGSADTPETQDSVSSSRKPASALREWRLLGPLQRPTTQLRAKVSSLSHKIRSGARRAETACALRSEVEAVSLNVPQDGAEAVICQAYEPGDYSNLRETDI
T1 sequence (P43140 whole entry): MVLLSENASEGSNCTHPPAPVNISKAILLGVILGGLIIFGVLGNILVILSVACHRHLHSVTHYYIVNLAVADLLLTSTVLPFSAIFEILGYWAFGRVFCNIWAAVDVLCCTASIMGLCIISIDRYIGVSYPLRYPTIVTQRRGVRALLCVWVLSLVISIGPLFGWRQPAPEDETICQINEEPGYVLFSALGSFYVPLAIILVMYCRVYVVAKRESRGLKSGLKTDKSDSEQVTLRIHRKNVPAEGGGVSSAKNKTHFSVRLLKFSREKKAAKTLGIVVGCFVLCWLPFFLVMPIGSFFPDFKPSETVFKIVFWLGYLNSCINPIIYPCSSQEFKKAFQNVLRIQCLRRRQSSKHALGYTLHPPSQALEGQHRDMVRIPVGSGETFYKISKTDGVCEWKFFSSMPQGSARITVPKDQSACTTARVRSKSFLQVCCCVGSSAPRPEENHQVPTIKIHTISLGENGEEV
Procedure, shortened: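 Rat cerebral cortical membranes were used as the α1 site source and labelled with [³H]prazosin. Compounds displaced saturable binding. Ki (nM) was defined as the concentration inhibiting saturable binding by 50%.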

[6] = test system: Adrenergic receptor alpha-2 (Rattus norvegicus); assay: Agonism at alpha-2 adrenergic receptor, determined as dose required to produce a two fold shift of the cumulative dose-response curve to UK-14304 on the twitch response in rat vas deferens.
Rattus norvegicus [7] = assay: In vivo antagonist dose producing two fold shift of cirazoline in pithed rats. (postjunctional); assay type: functional
Procedure, shortened: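 Pithed rats, separate groups (n = 4-6). Cirazoline cumulative dose-response on diastolic blood pressure (postjunctional α1) was recorded with and without antagonist given iv. The antagonist dose (μg/kg, iv) giving a twofold rightward shift of the cirazoline curve was reported as DR2.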

Rattus norvegicus [8] = assay: In vivo ED40 is the raising diastolic blood pressure by 40 mm Hg in pithed rats. (postjunctional); assay type: functional; settings: Artery
Procedure, shortened: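 Pithed rats, compound given iv in cumulative doses. ED40 is the dose (μg/kg) raising diastolic blood pressure by 40 mmHg. Separate groups of rats (n = 4-6).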

Prejunctional antagonist potency [4]: Agonist | Ki [5]: 17.5 nM | Prejunctional agonist potency [6]: 0.02
SMILES: c1ccc(CN2c3ccccc3CC2C2=NCCN2)cc1 (stereo not drawn)
ED25 (Rattus norvegicus [1]): 9.5 µg/kg | Postjunctional agonist potency [2]: 0 | Postjunctional antagonist potency [3]: 120 | DR2 (Rattus norvegicus [7]): 0.0543 mg/kg | ED40 (Rattus norvegicus [8]): 0.308 mg/kg
